Experimental data published in ChEMBL document CHEMBL1141647, “Novel ofloxacin derivatives: synthesis, antimycobacterial and toxicological evaluation” (Bioorg Med Chem Lett, 2008).
≈ marks a conversion by molar mass, not a printed value.

Assays:
Mus musculus [1] = experiment: Phototoxic effect in mouse assessed as ear thickness at 140 mg/kg administered before UV light exposure relative to control; type: ADME, organism-based; design: dose 140 mg/kg; conditions: in vivo
Outline: (§1)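 Mice dosed at 140 mg/kg and exposed to UV immediately after dosing. Irradiation ended at 4 h. Ear thickness (mm) was measured at 0 (pre-dose), 4, 24, 48, 72 and 96 h, left and right ears averaged, mean ± SEM. Comparison was against vehicle controls (0.5% aqueous sodium carboxymethylcellulose, 10 mL/kg) and against the 0 h reading.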

[2] = system: Mycobacterium tuberculosis; experiment: Antimycobacterial activity against Mycobacterium tuberculosis H37Rv by agar dilution method; type: functional
Outline: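 MIC99 was taken as the lowest concentration giving complete inhibition of bacterial growth.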

Mus musculus [3] = experiment: Phototoxic effect in UV light irradiated mouse assessed as ear thickness at 140 mg/kg, after 4 hrs relative to control; type: ADME, organism-based; design: dose 140 mg/kg; conditions: in vivo; outline: as §1
Mus musculus [4] = experiment: Phototoxic effect in UV light irradiated mouse assessed as ear thickness at 140 mg/kg, after 48 hrs relative to control; type: ADME, organism-based; design: dose 140 mg/kg; conditions: in vivo; outline: as §1
Mus musculus [5] = experiment: Phototoxic effect in UV light irradiated mouse assessed as number of mouse bearing erythema at 140 mg/kg, after 48 hrs relative to control; type: ADME, organism-based; design: dose 140 mg/kg; conditions: in vivo
Outline: (§2)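 Mice received 140 mg/kg and were UV-irradiated immediately after dosing, irradiation ending at 4 h. Both ears were scored for erythema at 0, 4, 24, 48, 72 and 96 h, counted as the number of mice with erythema. Vehicle control was 0.5% aqueous sodium carboxymethylcellulose at 10 mL/kg.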

Mus musculus [6] = experiment: Phototoxic effect in UV light irradiated mouse assessed as ear thickness at 140 mg/kg, after 96 hrs relative to control; type: ADME, organism-based; design: dose 140 mg/kg; conditions: in vivo; outline: as §1
Mus musculus [7] = experiment: Phototoxic effect in UV light irradiated mouse assessed as number of mouse bearing erythema at 140 mg/kg, after 24 hrs relative to control; type: ADME, organism-based; design: dose 140 mg/kg; conditions: in vivo; outline: as §2
Mus musculus [8] = experiment: Phototoxic effect in mouse assessed as number of mouse bearing erythema at 140 mg/kg administered before UV light exposure relative to control; type: ADME, organism-based; design: dose 140 mg/kg; conditions: in vivo; outline: as §2
Mus musculus [9] = experiment: Phototoxic effect in UV light irradiated mouse assessed as number of mouse bearing erythema at 140 mg/kg, after 72 hrs relative to control; type: ADME, organism-based; design: dose 140 mg/kg; conditions: in vivo; outline: as §2
Vero = experiment: Cytotoxicity against african green monkey Vero cells after 72 hrs by MTT assay; type: cell-based; conditions: Chlorocebus sabaeus
Outline: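 Vero cells exposed for 72 h; tested up to 62.5 µg/mL. Viability was read as cellular conversion of MTT to formazan, and IC50 was reported in µM.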

DNA gyrase subunit A = DNA gyrase subunit A (Mycolicibacterium smegmatis, UniProt Q59556); experiment: Inhibition of Mycobacterium smegmatis DNA gyrase
DNA gyrase subunit A, sequence (Q59556 whole entry): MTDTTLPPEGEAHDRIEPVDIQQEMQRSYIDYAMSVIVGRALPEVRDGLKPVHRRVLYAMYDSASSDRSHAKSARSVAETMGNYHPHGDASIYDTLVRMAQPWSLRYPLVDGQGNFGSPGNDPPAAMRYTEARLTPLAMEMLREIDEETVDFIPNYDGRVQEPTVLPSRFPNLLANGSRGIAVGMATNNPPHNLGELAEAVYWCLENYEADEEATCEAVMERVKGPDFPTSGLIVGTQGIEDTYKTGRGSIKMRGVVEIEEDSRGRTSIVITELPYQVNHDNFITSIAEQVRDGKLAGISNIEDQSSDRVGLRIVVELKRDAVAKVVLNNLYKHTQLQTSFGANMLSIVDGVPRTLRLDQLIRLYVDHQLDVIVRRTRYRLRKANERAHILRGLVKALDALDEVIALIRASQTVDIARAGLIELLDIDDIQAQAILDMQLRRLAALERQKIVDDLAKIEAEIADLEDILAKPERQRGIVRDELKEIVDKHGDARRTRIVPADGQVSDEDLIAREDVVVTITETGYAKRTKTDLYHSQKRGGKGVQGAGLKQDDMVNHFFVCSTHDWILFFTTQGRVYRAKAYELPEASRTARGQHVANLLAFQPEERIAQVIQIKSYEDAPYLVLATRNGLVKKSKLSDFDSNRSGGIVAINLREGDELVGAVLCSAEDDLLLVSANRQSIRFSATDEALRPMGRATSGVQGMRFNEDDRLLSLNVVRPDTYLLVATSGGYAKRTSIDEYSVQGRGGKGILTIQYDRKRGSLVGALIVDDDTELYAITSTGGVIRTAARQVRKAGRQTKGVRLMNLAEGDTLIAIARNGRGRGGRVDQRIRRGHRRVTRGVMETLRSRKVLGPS
Outline: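 Inhibition of DNA supercoiling by M. smegmatis (MC²) gyrase, run under standard assay conditions. Varying compound amounts were tested against a fixed amount of enzyme, and IC50 was derived from that series. Relaxed circular DNA served as marker, 5% DMSO as solvent control, and moxifloxacin at 5 µg/mL as positive control.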

Mus musculus [10] = experiment: Phototoxic effect in UV light irradiated mouse assessed as ear thickness at 140 mg/kg, after 72 hrs relative to control; type: ADME, organism-based; design: dose 140 mg/kg; conditions: in vivo; outline: as §1
Mus musculus [11] = experiment: Phototoxic effect in UV light irradiated mouse assessed as ear thickness at 140 mg/kg, after 24 hrs relative to control; type: ADME, organism-based; design: dose 140 mg/kg; conditions: in vivo; outline: as §1
Mus musculus [12] = experiment: Phototoxic effect in UV light irradiated mouse assessed as number of mouse bearing erythema at 140 mg/kg, after 96 hrs relative to control; type: ADME, organism-based; design: dose 140 mg/kg; conditions: in vivo; outline: as §2
[13] = system: Mycolicibacterium smegmatis; experiment: Antimycobacterial activity against Mycobacterium smegmatis ATCC 14468 by agar dilution method; type: functional
Outline: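 MC² (M. smegmatis) growth inhibition; MIC99 taken as the lowest concentration giving complete inhibition of bacterial growth, in µM.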

Mus musculus [14] = experiment: Phototoxic effect in UV light irradiated mouse assessed as number of mouse bearing erythema at 140 mg/kg, after 4 hrs relative to control; type: ADME, organism-based; design: dose 140 mg/kg; conditions: in vivo; outline: as §2

| SMILES | MIC99 [2] | IC50 (Vero) | MIC99 [13] | other results |
| --- | --- | --- | --- | --- |
| CC1COc2c(N3CCN(C(c4ccccc4)c4ccc(Cl)cc4)CC3)c(F)c([N+](=O)[O-])c3c(=O)c(C(=O)O)cn1c23 (stereo not given) | 2.63 µM (≈ 1.56 µg/mL) | 105 µM | 0.66 µM (≈ 0.391 µg/mL) | Activity (Mus musculus [1]): 0.28 mm; Activity (Mus musculus [3]): 0.28 mm; Activity (Mus musculus [4]): 0.29 mm; Activity (Mus musculus [5]): Non-toxic; Activity (Mus musculus [6]): 0.31 mm; Activity (Mus musculus [7]): Non-toxic; Activity (Mus musculus [8]): Non-toxic; Activity (Mus musculus [9]): Non-toxic; IC50 (DNA gyrase subunit A): 16.9 µM; Activity (Mus musculus [10]): 0.29 mm; Activity (Mus musculus [11]): 0.28 mm; Activity (Mus musculus [12]): Non-toxic; Activity (Mus musculus [14]): Non-toxic |
| CC1COc2c(N3CCN(C(=O)c4ccco4)CC3)c(F)c([N+](=O)[O-])c3c(=O)c(C(=O)O)cn1c23 (stereo not given) | 0.8 µM (≈ 0.389 µg/mL) | 64.2 µM | 3.21 µM (≈ 1.56 µg/mL) | – |
| CC1COc2c(N3CCN(C(=O)c4ccco4)CC3)c(F)cc3c(=O)c(C(=O)O)cn1c23 (stereo not given) | 7.09 µM (≈ 3.13 µg/mL) | – | 3.53 µM (≈ 1.56 µg/mL) | Activity (Mus musculus [1]): 0.29 mm; Activity (Mus musculus [3]): 0.3 mm; Activity (Mus musculus [4]): 0.29 mm; Activity (Mus musculus [5]): Non-toxic; Activity (Mus musculus [6]): 0.3 mm; Activity (Mus musculus [7]): Non-toxic; Activity (Mus musculus [8]): Non-toxic; Activity (Mus musculus [9]): Non-toxic; IC50 (DNA gyrase subunit A): > 113 µM; Activity (Mus musculus [10]): 0.29 mm; Activity (Mus musculus [11]): 0.29 mm; Activity (Mus musculus [12]): Non-toxic |
| COc1cc2c(cc1OC)CN(c1c(F)c([N+](=O)[O-])c3c(=O)c(C(=O)O)cn4c3c1OCC4C)CC2 (stereo not given) | 1.56 µM (≈ 0.779 µg/mL) | 62.5 µM | 12.5 µM (≈ 6.25 µg/mL) | – |
| CC1COc2c(N3CCn4cc(C(=O)O)nc4C3)c(F)c(N)c3c(=O)c(C(=O)O)cn1c23 (stereo not given) | 0.88 µM (≈ 0.39 µg/mL) | > 141 µM | 5.28 µM (≈ 2.34 µg/mL) | – |
| CC1COc2c(N3CCN(Cc4ccc5c(c4)OCO5)CC3)c(F)cc3c(=O)c(C(=O)O)cn1c23 (stereo not given) | 6.5 µM (≈ 3.13 µg/mL) | – | 26 µM (≈ 12.5 µg/mL) | – |
| CC1COc2c(N3CCC4(CC3)OCCO4)c(F)c([N+](=O)[O-])c3c(=O)c(C(=O)O)cn1c23 (stereo not given) | 0.21 µM (≈ 0.0944 µg/mL) | 139 µM | 3.47 µM (≈ 1.56 µg/mL) | – |
| CC1COc2c(N3CCC4(CC3)OCCO4)c(F)cc3c(=O)c(C(=O)O)cn1c23 (stereo not given) | 0.47 µM (≈ 0.19 µg/mL) | 155 µM | 3.86 µM (≈ 1.56 µg/mL) | Activity (Mus musculus [1]): 0.34 mm; Activity (Mus musculus [3]): 0.37 mm; Activity (Mus musculus [4]): 0.31 mm; Activity (Mus musculus [6]): 0.35 mm; Activity (Mus musculus [7]): Toxic; Activity (Mus musculus [8]): Non-toxic; IC50 (DNA gyrase subunit A): 124 µM; Activity (Mus musculus [10]): 0.32 mm; Activity (Mus musculus [11]): 0.32 mm; Activity (Mus musculus [12]): Non-toxic; Activity (Mus musculus [14]): Toxic |
| Cc1onc(-c2c(F)cccc2F)c1C(=O)N1CCN(c2c(F)cc3c(=O)c(C(=O)O)cn4c3c2OCC4C)CC1 (stereo not given) | 11 µM (≈ 6.25 µg/mL) | – | 44 µM (≈ 25 µg/mL) | – |
| CC1COc2c(N3CCN(C(=O)C4COc5ccccc5O4)CC3)c(F)c([N+](=O)[O-])c3c(=O)c(C(=O)O)cn1c23 (stereo not given) | 2.81 µM (≈ 1.56 µg/mL) | 113 µM | 11.3 µM (≈ 6.25 µg/mL) | – |
| CC1COc2c(N3CCn4cc(C(=O)O)nc4C3)c(F)cc3c(=O)c(C(=O)O)cn1c23 (stereo not given) | 0.91 µM (≈ 0.39 µg/mL) | > 146 µM | 29.2 µM (≈ 12.5 µg/mL) | – |
| CC1COc2c(N3CCC(n4c(=O)[nH]c5cc(Cl)ccc54)CC3)c(F)cc3c(=O)c(C(=O)O)cn1c23 (stereo not given) | 1.52 µM (≈ 0.78 µg/mL) | > 122 µM | 48.7 µM (≈ 25 µg/mL) | – |
| CC1COc2c(N3CCN(C(=O)C4COc5ccccc5O4)CC3)c(F)cc3c(=O)c(C(=O)O)cn1c23 (stereo not given) | 12.3 µM (≈ 6.25 µg/mL) | – | 49.1 µM (≈ 25 µg/mL) | – |
| CC1COc2c(N3CCN(C)C(c4ccccc4)C3)c(F)cc3c(=O)c(C(=O)O)cn1c23 (stereo not given) | 14.3 µM (≈ 6.25 µg/mL) | – | 114 µM (≈ 50 µg/mL) | – |
| CC1COc2c(N3CCC(O)(c4ccc(Cl)cc4)CC3)c(F)c([N+](=O)[O-])c3c(=O)c(C(=O)O)cn1c23 (stereo not given) | 1.51 µM (≈ 0.782 µg/mL) | 60.4 µM | 6.04 µM (≈ 3.13 µg/mL) | – |
| CC1CN(c2c(F)c([N+](=O)[O-])c3c(=O)c(C(=O)O)cn4c3c2OCC4C)CC(C)O1 (stereo not given) | 1.85 µM (≈ 0.78 µg/mL) | 148 µM | 1.85 µM (≈ 0.78 µg/mL) | IC50 (DNA gyrase subunit A): > 119 µM |
